Data reported in ChEMBL document CHEMBL1156144, “Biaryl ethers as novel non-nucleoside reverse transcriptase inhibitors with improved potency against key mutant viruses” (J Med Chem, 2009).

How the values were obtained:
[1] = Inhibition of RNA-dependent DNA polymerase activity of wild type HIV reverse transcriptase assessed as BrdU incorporation by standard ECL assay; design: species or system Human immunodeficiency virus
Procedure, shortened: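 Purified recombinant wild-type RT polymerase activity was measured using a 500-nt heteropolymeric RNA template and a biotinylated DNA primer. BrdU incorporation was detected with a ruthenylated anti-BrdU antibody by electrochemiluminescence. Ki is the geometric mean of at least two determinations, each within 25% of the mean.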

[2] = biological target: Human immunodeficiency virus type 1 reverse transcriptase (Human immunodeficiency virus 1, UniProt Q72547, K103N); test: Inhibition of RNA-dependent DNA polymerase activity of recombinant HIV reverse transcriptase K103N mutant assessed as BrdU incorporation by standard ECL assay
[3] = system: Human immunodeficiency virus; test: Antiviral activity against wild type HIV H9-3B infected in human MT2 cells assessed as inhibition of viral replication measuring p24 level after 3 days in presence of 10% fetal bovine serum; type: functional; settings: Human immunodeficiency virus 1, MT2, Serum; read-out: CIC95
Procedure, shortened: (§1)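 Multiple-cycle spread assay in MT2 cells with wild-type H9IIIB virus. Cells were infected overnight at moi ≈ 0.01 without compound, washed, then cultured 3 days across varying compound concentrations in RPMI 1640 with 10% FBS or 50% NHS. p24 was measured in supernatants. CIC95 is the lowest concentration inhibiting replication ≥95%, as the geometric mean of ≥2 determinations.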

[4] = system: Human immunodeficiency virus; test: Antiviral activity against wild type HIV H9-3B infected in human MT2 cells assessed as inhibition of viral replication measuring p24 level after 3 days in presence of 50% normal human serum; type: functional; settings: Human immunodeficiency virus 1, H9-3B, 72 h, read-out: CIC95; procedure, shortened: as §1
[5] = system: Human immunodeficiency virus; test: Antiviral activity against HIV with reverse transcriptase K103N mutant infected in human MT2 cells assessed as inhibition of viral replication measuring p24 level after 3 days in presence of 10% fetal bovine serum; type: functional; settings: Human immunodeficiency virus 1, MT2, Serum, 72 h; read-out: CIC95
Procedure, shortened: (§2)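 Multiple-cycle replication (Spread) assay in MT2 cells with H9IIIB-background mutant virus. Cells were infected overnight at moi ≈ 0.01 without compound, washed, then cultured 3 days across a range of compound concentrations in medium with 10% FBS. p24 was measured in supernatants. CIC95 is the lowest concentration inhibiting replication by ≥95%, reported as the geometric mean of ≥2 determinations.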

[6] = system: Human immunodeficiency virus; test: Antiviral activity against HIV with reverse transcriptase Y181C mutant infected in human MT2 cells assessed as inhibition of viral replication measuring p24 level after 3 days in presence of 10% fetal bovine serum; type: functional; settings: Human immunodeficiency virus 1, MT2, Serum, 72 h; read-out: CIC95; procedure, shortened: as §2
[7] = system: Human immunodeficiency virus; test: Antiviral activity against HIV with reverse transcriptase K103N/Y181C double mutant infected in human MT2 cells assessed as inhibition of viral replication measuring p24 level after 3 days in presence of 10% fetal bovine serum; type: functional; settings: Human immunodeficiency virus 1, MT2, Serum, 72 h; read-out: CIC95; procedure, shortened: as §2

Compound | Ki [1] [nM] | Ki [2] [nM] | IC95 [3] [µM] | IC95 [4] [µM] | IC95 [5] [µM] | IC95 [6] [µM] | IC95 [7] [µM]
N#Cc1cc(Cl)cc(Oc2ccc(F)c(OCc3n[nH]c4ncccc34)c2)c1 | 47 | 350 | 3.77 | > 8.3 | > 8.3 |  | 
N#Cc1cc(Cl)cc(Oc2cc(F)c(Cl)c(OCc3n[nH]c4ncccc34)c2)c1 | 5.2 | 0.8 | 0.011 | 0.103 | 0.011 | 0.031 | 0.093
CN(C)c1ccc2c(COc3ccc(Cl)c(Oc4cc(Cl)cc(C#N)c4)c3)noc2n1 | 0.3 | 0.9 | 0.103 | 0.309 | 0.309 |  | 
N#Cc1cc(Cl)cc(Oc2cc(OCc3noc4nc(N5CCNCC5)ccc34)ccc2Cl)c1 | 1.7 | 3 | 0.033 | 0.309 | 0.103 | 0.833 | 0.833
